Assay outcomes as filed in PubChem BioAssay.
GSK3A inh: blocks human GSK-3 alpha kinase. ADP-Glo luminescence, 60 min. AID 2650. inhibition, % at 10 µM. P49840. hit rate 0.1% among 320,000;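 active = more than half of replicates show inhibition above 20%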;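 also: GST-tagged GSK-3 alpha with peptide substrate and 25 µM ATP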
GSK3B inh: blocks human GSK3beta kinase activity. GST-GSK3beta kinase, ADP-Glo luminescence, 60 min; hits give low values. activity score (negative = inhibition), % at 10 µM. hit rate 0.038% among 300,000. AID 2097;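 active = more than half of replicate wells score below -50%, meaning over 50% inhibition versus plate controls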
Target sequence (P49841 whole entry, looked up): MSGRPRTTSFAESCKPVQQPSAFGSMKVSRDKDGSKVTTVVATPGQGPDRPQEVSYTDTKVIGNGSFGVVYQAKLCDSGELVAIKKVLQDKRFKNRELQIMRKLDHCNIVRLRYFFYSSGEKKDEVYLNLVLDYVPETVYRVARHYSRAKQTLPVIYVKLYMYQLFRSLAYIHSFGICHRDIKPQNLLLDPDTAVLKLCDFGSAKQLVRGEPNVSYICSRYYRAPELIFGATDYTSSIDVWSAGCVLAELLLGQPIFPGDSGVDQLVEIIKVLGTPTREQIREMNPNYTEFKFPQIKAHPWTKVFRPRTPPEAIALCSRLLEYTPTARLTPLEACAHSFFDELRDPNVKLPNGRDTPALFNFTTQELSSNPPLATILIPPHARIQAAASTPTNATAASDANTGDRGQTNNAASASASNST
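Test system: GST-fused GSK3beta enzyme, cell-free | Quantity: 1.6 ng GST-GSK3beta enzyme per well | Reagent: 25 µM ATP with peptide substrate | Schedule: 60 min enzyme reaction, room temperature | Signal: Luminescent ADP-Glo measurement of ADP formed | Read-out basis: Score relative to plate controls | Control set: DMSO and 20 µM GW8510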
Dyrk1A ADPGlo: inhibitors of rat Dyrk1A kinase. ADP-Glo luminescence, NFATc1 peptide. inhibition, % at 12.5 µM. hit rate 0.43% among 310,000; in the data active = inhibition above about 50%
STK33 inh: inhibitors of human STK33 kinase. Q9BYT3. purified STK33, MBP phosphorylation, ADP-Glo luminescence. inhibition, % at 10 µM. hit rate 0.073% among 320,000;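 active = inhibition at or above 25%, using the most active replicate where run in duplicate; inactive = inhibition below 25%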
CDK5 p35 inh: CDK5/p35 (human) kinase inhibition; Recombinant CDK5/p35, ADP-Glo luminescence, 60 min; inhibition, % at 10 µM; hit rate 0.01% among 330,000;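 active = highest replicate inhibition of at least 50% and at least 75% of replicates reaching 50%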
Numbers stand for hits; - = inactive; . = no result given. The full list was thinned out, with hits kept by preference.

SMILES	GSK3A inh	GSK3B inh	Dyrk1A ADPGlo	STK33 inh	CDK5 p35 inh
O=C(CCc1ccccc1)NNC(=O)COc1ccccc1Cl	-	-	-	-	-
Nc1nc(Nc2cccc(Cl)c2)nc(NCCO)c1[N+](=O)[O-]	73	-50	-	-	58
Nc1nc(NCc2ccccc2)nc(NCCO)c1[N+](=O)[O-]	-	-	.	-	-
Cc1ccc(SCC(=O)Nc2ccc3c(c2)C(=O)NC3=O)cc1	-	-	-	-	-
Cc1[nH]nc2c1C(c1ccc(N(C)C)cc1)C1=C(CC(C)(C)CC1=O)N2 (centres undefined)	-	-	-	-	-
CN(C)/C=C/C(=O)c1ccc2noc(-c3ccccc3)c2c1	-	-	-	45	-
N#C/C(=C\c1ccc(O)cc1)C(=O)NCc1cccc(Cl)c1	-	-	51	-	-
Cc1cccc(Nc2nc(N)c([N+](=O)[O-])c(NCc3ccco3)n2)c1	-	-	-	-	-
O=C(CSc1n[nH]c(=O)n1-c1ccc2c(c1)OCCO2)Nc1ccccc1	-	-	-	-	-
COc1ccc(-c2cc(C(=O)Nc3cc(Br)ccc3O)no2)cc1	-	-	-	-	-
CCCCCCCCC[n+]1cccc2c3ccccc3ccc21	-	-	-	-	-
O=C1OC2(c3ccccc31)c1cc(I)c(O)c(I)c1Oc1c2cc(I)c(O)c1I	-	.	.	-	.
Cc1cc(-c2ccccc2)oc(=O)c1NC(=O)c1ccccc1	-	-	-	-	-
O=c1c(-c2c(O)cc(O)c3c2O[C@H](c2ccc(O)cc2)CC3)c(-c2ccc(O)cc2)oc2cc(O)cc(O)c12	-	.	-	25	-
Cc1ccc(Nc2nc(NCCCN3CCOCC3)nc(N)c2[N+](=O)[O-])cc1	58	-	-	-	-
CC(=O)c1cccc(NC(=S)N2CCN(S(=O)(=O)c3ccc(F)cc3)CC2)c1	-	-	-	-	-
COc1ccc(C2C3=C(CCCC3=O)Nc3n[nH]c(C)c32)cc1OC (centres undefined)	-	-	-	-	-
COc1ccccc1NC(=O)c1ccc(Br)o1	-	-	-	-	-
CC(C)(c1ccccc1)c1ccc(OCc2ccc(C(=O)O)o2)cc1	.	.	-	.	-
Cc1ccsc1C1C2=C(CC(C)(C)CC2=O)Nc2ncnn21 (centres undefined)	63	-	-	-	-
CC1=C(C(=O)O)CC(S(=O)(=O)O)C1(C)C (centres undefined)	.	.	-	.	-
COc1cc(C2C(C#N)=C(N)Oc3n[nH]c(-c4cccnc4)c32)ccc1OCC(N)=O (centres undefined)	-	-	-	-	-
CC1CCCC(CC(=O)O)(CC(=O)O)C1 (centres undefined)	-	-	-	-	-
COc1ccc(-c2cnc(N)nc2-c2ccc(OCc3ccccc3)cc2O)cc1	.	-	-	-	-
N#C/C(=C(/O)c1ccco1)c1nc2ccccc2[nH]1	-	-	-	29	-
SMILES	GSK3A inh	GSK3B inh	Dyrk1A ADPGlo	STK33 inh	CDK5 p35 inh
Cc1cc(C(C#N)c2ccccc2F)n2ncnc2n1 (centres undefined)	55	-	.	-	-
CN(Cc1nc2c(s1)CCCC2)C(=O)CCc1nnc(-c2ccc3c(c2)OCO3)o1	58	-	-	-	-
Cc1cc2[nH]c(=O)c(=O)[nH]c2cc1S(=O)(=O)NC1CCCCC1C (centres undefined)	-	-	57	-	-
CC(C)(C)c1ccc(C(=O)NCCC(=O)NNC(=O)COc2ccccc2F)cc1	-	.	.	-	-
C=CCSc1nnc(CCc2ccccc2)n1N	.	.	-	.	-
COc1ccc(Nc2nc(N)c([N+](=O)[O-])c(NCCO)n2)cc1	75	-53	.	-	.
COc1cc(C2C(C#N)=C(N)Oc3n[nH]c(-c4cccnc4)c32)cc(Br)c1O (centres undefined)	53	-	-	-	-
O=C(Nc1nc2ccccc2[nH]1)c1ccc(Br)o1	-	-	-	60	-
C=CC[n+]1c(/C=C/c2ccc(OC(C)=O)c(OC)c2)ccc2ccccc21	-	-	-	-	-
CC(=O)Oc1cc2cccc(OC(C)=O)c(=O)c2c(OC(C)=O)c1OC(C)=O	-	-	64	-	-
O=C(Nc1ccccc1-c1ccccc1)c1ccc(Br)o1	-	-	-	36	-
O=C(COc1ccccc1[N+](=O)[O-])N/N=C/c1ccc(O)cc1	.	-51	-	.	-
O=C(CSc1nc(N2CCCCC2)nc(N2CCCCC2)n1)c1ccccc1	-	-	-	28	-
Cc1cccc(Nc2nc(N)c([N+](=O)[O-])c(NCCO)n2)c1	64	-	.	-	-
CC(C)NC(=O)Nc1n[nH]c(Nc2ccc(Cl)cc2)n1	52	-	-	-	-
Oc1ccc(-c2nnc(SCc3ccccc3)o2)cc1	-	.	-	-	-
NC(=O)C1Cc2ccccc2CN1C(=O)c1cc(C2CC2)nn1-c1ccccc1 (centres undefined)	-	.	-	-	-
O=C(COc1cccc2cccnc12)N/N=C/c1ccc(O)cc1	56	-	-	-	-
Cc1oc(-c2ccccc2Cl)nc1CS(=O)(=O)CC(=O)NC1CCCC1	-	-	-	-	-
CCCCCCCCCCCCCCCC[n+]1cccc2ccccc21	-	.	-	50	-
C[C@H](CO)N1C[C@H](C)[C@@H](CN(C)S(=O)(=O)c2ccc(F)cc2)Oc2c(NC(=O)c3ccncc3)cccc2C1=O	.	.	-	.	-
O=C(Cc1c(F)cccc1Cl)Nc1ccc(S(=O)(=O)Nc2nccs2)cc1	-	-	-	-	-
O=C(O)c1ccc(S(=O)(=O)N2CCC(NC(=O)C3CCCCC3)CC2)cc1	-	-	-	-	-
Cc1ccc(C2C3=C(CC(C)(C)CC3=O)Nc3n[nH]c(C)c32)cc1 (centres undefined)	77	-60	-	-	-
CC(=O)C1CCC2C3CC(O)C4=CC(=O)CCC4(C)C3C(=O)CC12C (centres undefined)	.	.	-	.	-
SMILES	GSK3A inh	GSK3B inh	Dyrk1A ADPGlo	STK33 inh	CDK5 p35 inh
Cc1cc(C(C#N)c2ccccc2)n2ncnc2n1 (centres undefined)	-	.	-	-	-
COc1ccc(CN(C)C(=O)C(CCSC)NS(=O)(=O)c2ccc3c(c2)OCCO3)c(OC)c1OC (centres undefined)	.	.	-	.	-
COc1ccc(N(CC(=O)NC2CCCCC2)C(=O)c2ccc(C)s2)cc1OC	-	-	-	-	-
CCOc1ccc(S(=O)(=O)NN=C2CCN(C(C)=O)CC2)cc1	-	-	-	-	-
O=C(O)Cc1ccc(N=Cc2c(O)ccc3ccccc23)cc1	-	-	-	50	-
Cc1cnc(NC(=O)C2CC(=O)N(c3ccc4c(c3)OCCO4)C2)s1 (centres undefined)	50	.	-	-	-
COC(=O)c1cc(OC)c(OC)cc1NC(=O)Nc1cccc(C(C)=O)c1	-	-	-	-	-
CN1CCN(c2ccc(NC(=O)c3ccc(-c4ccc(Cl)cc4)o3)cc2)CC1	-	-	-	-	-
CCOC(=O)c1cc(S(=O)(=O)NC2CCC(C)CC2)cn1C (centres undefined)	-	-	-	-	-
COc1cc(/C=N/NC(=O)c2sc(N)c(C#N)c2C)ccc1O	65	-	-	-	-
